ChEMBL document CHEMBL2062460, “Disubstituted thiourea derivatives and their activity on CNS: synthesis and biological evaluation” (Eur J Med Chem, 2012)
≈ marks a conversion by molar mass, not a printed value. Calls of active or inactive are those of the source. The rule behind the calls is not given here.

Key:
Proteus vulgaris = test: Antibacterial activity against Proteus vulgaris NCTC 4635 at 400 ug/disc after 18 hrs by disc diffusion method; assay type: functional, organism-based
How it was run: (§1)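 Disc diffusion per CLSI on Mueller–Hinton II agar; 9 mm paper discs loaded from methanol or DMSO solutions to 400 µg per disc, dried; growth inhibition zone diameter read after 18 h at 35 °C.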

Micrococcus luteus [1] = test: Antibacterial activity against Micrococcus luteus ATCC 9341 at 400 ug/disc after 18 hrs by disc diffusion method; assay type: functional; settings: ATCC 9341, 18 h, read-out: DIZ; how it was run: as §1
Micrococcus luteus [2] = test: Antibacterial activity against Micrococcus luteus ATCC 10240 after 18 hrs by twofold serial agar dilution technique; assay type: functional; settings: ATCC 10240, 18 h
Staphylococcus aureus [3] = test: Antibacterial activity against Staphylococcus aureus ATCC 6538 after 18 hrs by twofold serial agar dilution technique; assay type: functional; settings: ATCC 6538, 18 h
How it was run: (§2)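 Twofold serial agar dilution on Mueller–Hinton II agar, following CLSI guidelines. Compounds were dissolved in methanol or DMSO and tested at final agar concentrations of 3.125–400 µg/mL. Final inoculum was 10^4 CFU/mL.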

[4] = Cytotoxicity against human MT4 cells after 96 hrs by MTT assay; assay type: cell-based
Micrococcus luteus [5] = test: Antibacterial activity against Micrococcus luteus ATCC 10240 at 400 ug/disc after 18 hrs by disc diffusion method; assay type: functional; settings: ATCC 10240, 18 h, read-out: DIZ; how it was run: as §1
Staphylococcus aureus [6] = test: Antibacterial activity against Staphylococcus aureus ATCC 25923 at 400 ug/disc after 18 hrs by disc diffusion method; assay type: functional; settings: for zone of inhibition at 400 µg/disc: ATCC 25923, 18 h, read-out: DIZ; how it was run: as §1
[7] = test system: Staphylococcus epidermidis; test: Antibacterial activity against methicillin-resistant Staphylococcus epidermidis clinical isolate 316/08 after 18 hrs by twofold serial agar dilution technique; assay type: functional; settings: clinical isolate 316/08, 18 h
How it was run: (§3)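 Clinical isolates came from patients in Warsaw Medical University Hospitals and were classed as methicillin-susceptible or -resistant. MIC was determined by twofold serial agar dilution on Mueller–Hinton II agar (CLSI), 3.125–400 µg/mL in agar, with compounds in methanol or DMSO. Inoculum was 10^4 CFU/mL and plates were read after 18 h at 35 °C.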

Staphylococcus aureus [8] = test: Antibacterial activity against methicillin-resistant Staphylococcus aureus clinical isolate 357/09 after 18 hrs by twofold serial agar dilution technique; assay type: functional; settings: clinical isolate 357/09, 18 h; how it was run: as §3
Bacillus cereus = test: Antibacterial activity against Bacillus cereus ATCC 11778 after 18 hrs by twofold serial agar dilution technique; assay type: functional; settings: ATCC 11778, 18 h
Staphylococcus aureus [9] = test: Antibacterial activity against Staphylococcus aureus NCTC 4163 after 18 hrs by twofold serial agar dilution technique; assay type: functional; settings: NCTC 4163, 18 h; how it was run: as §2
Staphylococcus aureus [10] = test: Antibacterial activity against methicillin-susceptible Staphylococcus aureus clinical isolate 256/08 after 18 hrs by twofold serial agar dilution technique; assay type: functional; settings: clinical isolate 256/08, 18 h; how it was run: as §3
Staphylococcus aureus [11] = test: Antibacterial activity against methicillin-resistant Staphylococcus aureus clinical isolate 376/09 after 18 hrs by twofold serial agar dilution technique; assay type: functional; settings: clinical isolate 376/09, 18 h; how it was run: as §3
[12] = test system: Staphylococcus epidermidis; test: Antibacterial activity against methicillin-resistant Staphylococcus epidermidis clinical isolate 315/08 after 18 hrs by twofold serial agar dilution technique; assay type: functional; settings: clinical isolate 315/08, 18 h; how it was run: as §3
Staphylococcus aureus [13] = test: Antibacterial activity against methicillin-susceptible Staphylococcus aureus clinical isolate 338/08 after 18 hrs by twofold serial agar dilution technique; assay type: functional; settings: clinical isolate 338/08, 18 h; how it was run: as §3
[14] = test system: Staphylococcus epidermidis; test: Antibacterial activity against methicillin-resistant Staphylococcus epidermidis clinical isolate 318/08 after 18 hrs by twofold serial agar dilution technique; assay type: functional; settings: clinical isolate 318/08, 18 h; how it was run: as §3
Bacillus subtilis = test: Antibacterial activity against Bacillus subtilis ATCC 6633 at 400 ug/disc after 18 hrs by disc diffusion method; assay type: functional; settings: ATCC 6633, 18 h, read-out: DIZ; how it was run: as §1
[15] = test system: Staphylococcus epidermidis; test: Antibacterial activity against methicillin-resistant Staphylococcus epidermidis clinical isolate 341/09 after 18 hrs by twofold serial agar dilution technique; assay type: functional; settings: clinical isolate 341/09, 18 h; how it was run: as §3
[16] = test system: Bordetella bronchiseptica; test: Antibacterial activity against Bordetella bronchiseptica ATCC 4617 at 400 ug/disc after 18 hrs by disc diffusion method; assay type: functional, organism-based; how it was run: as §1
Staphylococcus aureus [17] = test: Antibacterial activity against methicillin-susceptible Staphylococcus aureus clinical isolate 367/09 after 18 hrs by twofold serial agar dilution technique; assay type: functional; settings: clinical isolate 367/09, 18 h; how it was run: as §3
Staphylococcus aureus [18] = test: Antibacterial activity against methicillin-resistant Staphylococcus aureus clinical isolate 325/09 after 18 hrs by twofold serial agar dilution technique; assay type: functional; settings: clinical isolate 325/09, 18 h; how it was run: as §3
Escherichia coli = test: Antibacterial activity against Escherichia coli NCTC 8196 at 400 ug/disc after 18 hrs by disc diffusion method; assay type: functional, organism-based; how it was run: as §1
[19] = test system: Staphylococcus epidermidis; test: Antibacterial activity against methicillin-resistant Staphylococcus epidermidis clinical isolate 342/09 after 18 hrs by twofold serial agar dilution technique; assay type: functional; settings: clinical isolate 342/09, 18 h; how it was run: as §3
Enterococcus hirae = test: Antibacterial activity against Enterococcus hirae ATCC 10541 at 400 ug/disc after 18 hrs by disc diffusion method; assay type: functional; settings: for zone of inhibition at 400 µg/disc: ATCC 10541, 18 h, read-out: DIZ; how it was run: as §1
[20] = test system: Human immunodeficiency virus 1; test: Antiviral activity against HIV1 infected in human MT4 cells assessed as virus-induced cytopathogenicity after 4 days by MTT assay; assay type: functional, organism-based; settings: Human immunodeficiency virus 1, MT4, 96 h
Staphylococcus aureus [21] = test: Antibacterial activity against Staphylococcus aureus ATCC 29213 at 400 ug/disc after 18 hrs by disc diffusion method; assay type: functional; settings: ATCC 29213, 18 h, read-out: DIZ; how it was run: as §1

Row | SMILES | diameter of the inhibition zone (DIZ) (Proteus vulgaris) | zone of inhibition at 400 µg/disc (Micrococcus luteus [1]) [mm] | MIC (Micrococcus luteus [2]) [µg/mL] | MIC (Staphylococcus aureus [3]) [µg/mL] | CC50 at 96 h [4] [µM] | zone of inhibition at 400 µg/disc (Micrococcus luteus [5]) [mm] | zone of inhibition at 400 µg/disc (Staphylococcus aureus [6]) [mm] | MIC [7] [µg/mL] | MIC (Staphylococcus aureus [8]) [µg/mL] | MIC (Bacillus cereus) [µg/mL] | MIC (Staphylococcus aureus [9]) [µg/mL] | MIC (Staphylococcus aureus [10]) [µg/mL] | MIC (Staphylococcus aureus [11]) [µg/mL] | MIC (Staphylococcus aureus [13]) [µg/mL] | zone of inhibition at 400 µg/disc (Bacillus subtilis) [mm] | diameter of the inhibition zone (DIZ) [16] | MIC (Staphylococcus aureus [17]) [µg/mL] | MIC (Staphylococcus aureus [18]) [µg/mL] | diameter of the inhibition zone (DIZ) (Escherichia coli) | zone of inhibition at 400 µg/disc (Staphylococcus aureus [21]) [mm] | other results
1 | S=C(Nc1ccc(Cl)cc1)Nc1nc[nH]n1 | inactive | 26 | 25 (≈ 98.5 µM) | 25 (≈ 98.5 µM) | 47 | 30 | 23 | 25 (≈ 98.5 µM) | 50 (≈ 197 µM) | 12.5 (≈ 49.3 µM) | 25 (≈ 98.5 µM) | 25 (≈ 98.5 µM) | 25 (≈ 98.5 µM) | 25 (≈ 98.5 µM) | 22 | inactive | 25 (≈ 98.5 µM) | 25 (≈ 98.5 µM) | inactive | 17 | MIC [12]: 25 µg/mL (≈ 98.5 µM); MIC [14]: 25 µg/mL (≈ 98.5 µM); MIC [15]: 12.5 µg/mL (≈ 49.3 µM); MIC [19]: 200 µg/mL (≈ 788 µM); zone of inhibition at 400 µg/disc (Enterococcus hirae): 23 mm; EC50 [20]: > 47 µM
2 | S=C(Nc1ccc(I)cc1)Nc1nc[nH]n1 | inactive | 13 | 12.5 (≈ 36.2 µM) | 25 (≈ 72.4 µM) | 46 | 16 | 13 | 50 (≈ 145 µM) | 50 (≈ 145 µM) | 12.5 (≈ 36.2 µM) | 25 (≈ 72.4 µM) | 25 (≈ 72.4 µM) | 50 (≈ 145 µM) | 50 (≈ 145 µM) | 18 | inactive | 25 (≈ 72.4 µM) | 25 (≈ 72.4 µM) | inactive | 13 | MIC [12]: 50 µg/mL (≈ 145 µM); MIC [14]: 12.5 µg/mL (≈ 36.2 µM); MIC [15]: 50 µg/mL (≈ 145 µM); MIC [19]: 25 µg/mL (≈ 72.4 µM); zone of inhibition at 400 µg/disc (Enterococcus hirae): 13 mm; EC50 [20]: > 46 µM
3 | S=C(Nc1ccccc1)Nc1nc[nH]n1 | inactive | 14 | 50 (≈ 228 µM) | 100 (≈ 456 µM) | > 100 | 12 | – | 100 (≈ 456 µM) | 50 (≈ 228 µM) | 100 (≈ 456 µM) | 100 (≈ 456 µM) | 50 (≈ 228 µM) | 50 (≈ 228 µM) | 50 (≈ 228 µM) | 16 | inactive | 50 (≈ 228 µM) | 50 (≈ 228 µM) | inactive | 11 | diameter of the inhibition zone (DIZ) (Staphylococcus aureus [6]): inactive; MIC [12]: 100 µg/mL (≈ 456 µM); MIC [14]: 50 µg/mL (≈ 228 µM); MIC [15]: 100 µg/mL (≈ 456 µM); MIC [19]: 200 µg/mL (≈ 912 µM); diameter of the inhibition zone (DIZ) (Enterococcus hirae): inactive; EC50 [20]: > 100 µM
4 | Fc1ccccc1NC(=S)Nc1nc[nH]n1 | inactive | 24 | 100 (≈ 421 µM) | 200 (≈ 843 µM) | – | 38 | 19 | – | > 400 | 100 (≈ 421 µM) | 200 (≈ 843 µM) | > 400 | > 400 | > 400 | 20 | inactive | > 400 | > 400 | inactive | 12 | diameter of the inhibition zone (DIZ) (Enterococcus hirae): inactive
5 | S=C(Nc1ccc(Br)cc1)Nc1nc[nH]n1 | inactive | 28 | 12.5 (≈ 41.9 µM) | 50 (≈ 168 µM) | > 100 | 29 | 22 | 50 (≈ 168 µM) | 50 (≈ 168 µM) | 12.5 (≈ 41.9 µM) | 50 (≈ 168 µM) | 25 (≈ 83.8 µM) | 50 (≈ 168 µM) | 50 (≈ 168 µM) | 30 | inactive | 50 (≈ 168 µM) | 50 (≈ 168 µM) | inactive | 16 | MIC [12]: 50 µg/mL (≈ 168 µM); MIC [14]: 25 µg/mL (≈ 83.8 µM); MIC [15]: 50 µg/mL (≈ 168 µM); MIC [19]: 25 µg/mL (≈ 83.8 µM); zone of inhibition at 400 µg/disc (Enterococcus hirae): 25 mm; EC50 [20]: > 100 µM
6 | Fc1cccc(NC(=S)Nc2nc[nH]n2)c1 | inactive | 36 | 50 (≈ 211 µM) | 100 (≈ 421 µM) | – | 40 | 34 | – | 25 (≈ 105 µM) | 50 (≈ 211 µM) | 50 (≈ 211 µM) | 25 (≈ 105 µM) | 25 (≈ 105 µM) | 24 (≈ 101 µM) | 32 | inactive | 12.5 (≈ 52.7 µM) | 12.5 (≈ 52.7 µM) | inactive | 18 | zone of inhibition at 400 µg/disc (Enterococcus hirae): 16 mm
7 | Fc1ccc(NC(=S)Nc2nc[nH]n2)cc1 | inactive | 19 | 6.25 (≈ 26.3 µM) | 50 (≈ 211 µM) | > 100 | 23 | 18 | 100 (≈ 421 µM) | 50 (≈ 211 µM) | 6.25 (≈ 26.3 µM) | 50 (≈ 211 µM) | 50 (≈ 211 µM) | 50 (≈ 211 µM) | 50 (≈ 211 µM) | 22 | inactive | 50 (≈ 211 µM) | 50 (≈ 211 µM) | inactive | 11 | MIC [12]: 50 µg/mL (≈ 211 µM); MIC [14]: 50 µg/mL (≈ 211 µM); MIC [15]: 100 µg/mL (≈ 421 µM); MIC [19]: 50 µg/mL (≈ 211 µM); zone of inhibition at 400 µg/disc (Enterococcus hirae): 11 mm; EC50 [20]: > 100 µM
8 | S=C(Nc1nc[nH]n1)Nc1ccccc1Br | inactive | 16 | 6.25 (≈ 21 µM) | 50 (≈ 168 µM) | > 100 | 15 | 13 | 100 (≈ 335 µM) | 50 (≈ 168 µM) | 25 (≈ 83.8 µM) | 50 (≈ 168 µM) | 50 (≈ 168 µM) | 50 (≈ 168 µM) | 50 (≈ 168 µM) | 17 | inactive | 50 (≈ 168 µM) | 50 (≈ 168 µM) | inactive | 12 | MIC [12]: 100 µg/mL (≈ 335 µM); MIC [14]: 50 µg/mL (≈ 168 µM); MIC [15]: 100 µg/mL (≈ 335 µM); MIC [19]: 50 µg/mL (≈ 168 µM); zone of inhibition at 400 µg/disc (Enterococcus hirae): 13 mm; EC50 [20]: > 100 µM
